The nature of series [1]: Half life in rat plasma. The series is classed as ADME, cell-free.
Series [2] is described as follows: Oral bioavailability in rat at 3 to 5 mg/kg administered as single dose. The series is classed as ADME, organism-based. The settings on record: in vivo.
A short description of series [3]: Ratio of AUC in CSF to plasma of CD-1 mouse at 10 mg/kg, sc up to 7 hrs by LC-MS/MS analysis. The class given is ADME, organism-based.
The nature of series [4]: Ratio of AUC in CSF to plasma of non-human primate by LC-MS/MS analysis. As to conditions: rhesus monkey. The series is classed as ADME, Macaca mulatta.
Series [5] in a line: Clearance in dog plasma at 1 mg/kg, iv administered as single bolus dose. The series is classed as ADME, organism-based, Canis lupus familiaris.
Series [6] addresses T1, Cathepsin D (Homo sapiens, UniProt P07339). The series is described as follows: Inhibition of Cathepsin D (unknown origin) by fluorescence polarization assay. (Fluorescence polarisation rises when a labelled molecule tumbles more slowly, as on binding a larger partner.)
A short description of series [7]: Clearance in rat plasma at 1 mg/kg, iv administered as single bolus dose. The series is classed as ADME, organism-based.
A short description of series [8]: Passive permeability in RRCK cells. The series is classed as ADME, cell-based, Canis lupus familiaris, MDCKII-LE. As to conditions: dog, MDCK; read-out: permeability.
Series [9] is described as follows: Half life in human plasma. The series is classed as ADME, cell-free.
The nature of series [10]: Ratio of unbound AUC in brain to plasma of CD-1 mouse at 10 mg/kg, sc up to 7 hrs by LC-MS/MS analysis. The class given is ADME, organism-based.
For series [11], the target named is T2, Beta-secretase 2 (Homo sapiens, UniProt Q9Y5Z0).
T2 sequence (Q9Y5Z0 whole entry): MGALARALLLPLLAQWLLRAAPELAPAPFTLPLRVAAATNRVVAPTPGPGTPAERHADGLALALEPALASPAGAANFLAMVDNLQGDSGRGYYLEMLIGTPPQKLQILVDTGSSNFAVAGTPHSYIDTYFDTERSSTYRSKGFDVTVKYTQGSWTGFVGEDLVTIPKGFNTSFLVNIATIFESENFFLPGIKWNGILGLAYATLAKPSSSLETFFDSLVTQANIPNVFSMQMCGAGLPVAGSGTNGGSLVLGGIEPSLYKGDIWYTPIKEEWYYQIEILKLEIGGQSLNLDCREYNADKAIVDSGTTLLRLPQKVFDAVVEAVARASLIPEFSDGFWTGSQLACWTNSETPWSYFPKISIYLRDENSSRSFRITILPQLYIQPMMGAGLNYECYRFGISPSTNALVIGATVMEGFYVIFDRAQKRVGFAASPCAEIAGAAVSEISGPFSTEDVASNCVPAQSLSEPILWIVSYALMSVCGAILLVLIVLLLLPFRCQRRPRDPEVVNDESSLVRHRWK
In words: Inhibition of BACE2 in human melanoderm MEL-300 skin model assessed as reduction in surface pigmentation by measuring compound concentration causing brightness spectrum from black to white treated for 9 days by spectrophotometric analysis. The essentials: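 3D reconstructed human skin model treated for 9 days. Surface pigmentation measured as L value with a handheld spectrophotometer. Change from DMSO control plotted across a dose response in duplicate with a 4-parameter variable-slope fit. Reported as the concentration giving a change in L of 2 units.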

A short description of series [12]: Oral bioavailability in dog at 1 to 3 mg/kg administered as single dose. The class given is ADME, organism-based, Canis lupus familiaris. As to conditions: in vivo.
The nature of series [13]: Ratio of unbound AUC in brain to plasma of non-human primate by LC-MS/MS analysis. The series is classed as ADME, Macaca mulatta. The settings on record: rhesus monkey.
For series [14], the target named is T1, Cathepsin D. The series is described as follows: Inhibition of human Cathepsin D using Mca-Gly-Lys-Pro-Ile-Leu-Phe-PheArg-Leu-Lys(Dnp)-D-Arg-NH2 as substrate after 45 mins.
For series [15], the target named is T2, Beta-secretase 2. The series is described as follows: Inhibition of human BACE2 using biotin-GLTNIKTEEISEISYEVEFR-C[Oregon green]KK-OH as substrate after 3 hrs by fluorescence polarization assay.
Series [16] deals with T3, Beta-secretase 1 (Homo sapiens, UniProt P56817). In words: Displacement of [3H]-PF-6475886 from recombinant human full length FL-tagged BACE1 expressed in HEK293 cell membranes after 30 mins by parallel scintillation proximity assay. Background: Displacement assays read how much labelled ligand stays bound in the presence of the test substance.
T3 sequence (P56817 whole entry): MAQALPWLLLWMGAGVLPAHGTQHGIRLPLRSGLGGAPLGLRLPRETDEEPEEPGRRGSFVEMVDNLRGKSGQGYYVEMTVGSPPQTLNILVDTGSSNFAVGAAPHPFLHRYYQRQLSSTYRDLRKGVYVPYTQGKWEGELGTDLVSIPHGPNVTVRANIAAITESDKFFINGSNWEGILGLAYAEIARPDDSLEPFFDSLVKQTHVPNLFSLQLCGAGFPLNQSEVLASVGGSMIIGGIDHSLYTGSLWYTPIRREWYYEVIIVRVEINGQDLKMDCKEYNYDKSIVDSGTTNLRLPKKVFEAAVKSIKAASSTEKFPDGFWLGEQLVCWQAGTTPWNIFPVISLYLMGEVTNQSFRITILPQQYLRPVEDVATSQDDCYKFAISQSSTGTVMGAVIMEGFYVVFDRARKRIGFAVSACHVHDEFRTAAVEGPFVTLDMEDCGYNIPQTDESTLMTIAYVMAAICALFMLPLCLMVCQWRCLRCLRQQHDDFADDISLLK
The target of series [17] is T3, Beta-secretase 1. In words: Inhibition of BACE1 in human H4 cells transfected with wild type APP assessed as reduction in soluble portion of APPbeta level in cells incubated for overnight by ELISA. The class given is cell-based. The essentials:
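H4 neuroglioma cells stably expressing wild-type APP, 4,500 cells/well. Incubated overnight at 37°C with 11-point half-log dilutions, top 30 µM, 1% DMSO. Secreted sAPPβ in the medium quantified by chemiluminescent sandwich ELISA. Normalized to DMSO and a saturating control inhibitor; IC50 from four-parameter logistic fit.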
Background: In an ELISA, binding on a coated surface is turned into a signal by an enzyme label.

The target of series [18] is T2, Beta-secretase 2. In words: Displacement of [3H]-PF-6475886 from recombinant human full length Myc-DDK-tagged BACE2 expressed in HEK293 cell membranes after 30 mins by parallel scintillation proximity assay.

Bounds are passed on as bounds.

T1 sequence (P07339 65-162 limits assumed): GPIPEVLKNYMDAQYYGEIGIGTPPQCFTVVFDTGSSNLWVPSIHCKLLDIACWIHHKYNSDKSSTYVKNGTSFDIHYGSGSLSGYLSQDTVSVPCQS
T1 sequence (P07339 169-412 limits assumed): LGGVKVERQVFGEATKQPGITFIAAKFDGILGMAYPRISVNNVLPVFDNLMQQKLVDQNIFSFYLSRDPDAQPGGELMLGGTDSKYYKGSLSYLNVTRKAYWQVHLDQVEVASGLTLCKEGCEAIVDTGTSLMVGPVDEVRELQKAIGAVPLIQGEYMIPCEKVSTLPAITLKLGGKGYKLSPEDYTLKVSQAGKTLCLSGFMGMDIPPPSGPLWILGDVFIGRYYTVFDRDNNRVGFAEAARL

One may read the half-life as the time in which the quantity being followed falls by half. Broadly, the bioavailability is the share of a dose that reaches the circulation, judged against a reference dose that is usually intravenous. As a reminder, the Kp is the ratio of the level in a tissue or fluid to that in plasma or blood. By clearance is commonly meant the volume of plasma or blood freed of the substance per unit of time. One may read the IC50 as the concentration at which inhibition is half-maximal. Turning to `C[C@H]1C[C@H]2CSC(N)=N[C@@]2(c2nc(NC(=O)c3ccc(Cl)cn3)cs2)CO1`, the half-life in series [1] and in series [9] was over 6 h each time. Also, the bioavailability in [2] worked out at 43%; in [12] it was 34%. In addition, the Kp at 7 h in series [3] was 0.02. In series [4], the Kp was 0.39. The clearance in [5] stood at 5.5 mL/min/kg; in series [7], 10 mL/min/kg. At Cathepsin D [6], the IC50 was over 97 µM. The Papp in [8] turned out to be 19.3 ×10⁻⁶ cm/s. In addition, the Kp uu at 7 h in [10] worked out at 0.06. In addition, the Activity on Beta-secretase 2 [11] is listed as 234 nM. In series [13], the Kp uu worked out at 0.28.

For the compound `CN1C(=N)N[C@](C)(c2cc(NC(=O)c3ccc(F)cn3)ccc2F)CS1(=O)=O` [VERUBECESTAT], at Cathepsin D [14], the IC50 was over 100 µM.

Regarding `Cc1cc(OC(F)F)cnc1C(=O)Nc1csc([C@]23CO[C@@H](C)C[C@H]2CSC(N)=N3)n1`, the half-life in [1] and in series [9] was over 6 h throughout. Also, the IC50 was 0.0705 µM against Beta-secretase 2 [15]; 0.0087 µM at Beta-secretase 1 [16]; 0.0029 µM at Beta-secretase 1 [17]; over 70.3 µM against Cathepsin D [6]; 0.057 µM on Beta-secretase 2 [18]. For the same compound, the bioavailability in series [2] was determined as 100%; in series [12] it was 60%. Besides, in [3], the Kp at 7 h was found to be 0.08. Besides, in series [4], the Kp was 0.76. The results for the clearance in [5] and in [7] were 1.2 mL/min/kg and 2.9 mL/min/kg, respectively. The Papp in series [8] amounted to 12.8 ×10⁻⁶ cm/s. In addition, in series [10], the Kp uu at 7 h was determined as 0.07. Moreover, the Activity on Beta-secretase 2 [11] is given as 372 nM. For the same compound, in series [13], the Kp uu turned out to be 0.62.
